MrgX1 allo act: allosterically activates human MrgX1 receptor signaling | B-score at 10 µM | AID 588675 | MrgX1-HEK293, Fluo-4 calcium flux, FDSS; stronger effect = higher value | Q96LB2 | hit rate 0.63% among 310,000;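 active means plate-corrected calcium response at least 3 library SD above typical, normal starting fluorescence, not activating the receptor alone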;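 further: compound read alongside a low EC10 to EC30 dose of BAM8-22 agonist; peak minus trough fluorescence over baseline measured at the second addition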
Target sequence (Q96LB2 whole entry, looked up): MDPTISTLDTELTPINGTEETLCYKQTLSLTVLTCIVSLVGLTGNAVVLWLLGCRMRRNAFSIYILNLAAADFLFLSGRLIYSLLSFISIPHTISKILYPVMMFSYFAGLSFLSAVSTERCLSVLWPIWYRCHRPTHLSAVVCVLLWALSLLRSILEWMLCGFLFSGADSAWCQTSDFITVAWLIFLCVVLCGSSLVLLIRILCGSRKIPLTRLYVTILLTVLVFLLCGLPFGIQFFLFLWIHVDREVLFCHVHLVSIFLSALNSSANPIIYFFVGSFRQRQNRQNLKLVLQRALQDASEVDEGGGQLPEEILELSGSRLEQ
MrgX1 agonist: activates human MrgX1 receptor signaling. hit rate 0.44% among 310,000. Q96LB2. MrgX1-HEK293 cells, Fluo-4 calcium fluorescence, agonist mode; stronger effect = higher value. AID 588627. B-score at 10 µM;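 active means calcium response B-score plate-corrected fluorescence ratio at least 3 library SD, with starting fluorescence B-score inside 5 SD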
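Assay system: stable human MrgX1 HEK293 cell line. Quantity: 15,000 cells per well. Schedule: cells plated overnight, dye loaded 0.5 h 37 °C, 0.5 h room temperature. Detection: Fluo-4 NW calcium-flux fluorescence, kinetic read. Read-out basis: peak-minus-minimum fluorescence over baseline, converted to B scores. Control set: positive and negative control wells on each plate.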
MrgX1 antag: blocks BAM8-22 activation of human MrgX1 receptor; Q96LB2; B-score at 10 µM; MRGX1-HEK293 calcium flux, Fluo-4, BAM8-22 antagonism; stronger effect = lower value; hit rate 1.3% among 310,000;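 active means calcium-response B-score plate-corrected more than 3 library SD below zero, starting fluorescence within 5 deviations, no agonist response on first addition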;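 further: peak minus trough fluorescence over baseline after final BAM8-22 challenge near maximal dose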
RGS4 pot: RGS4 potentiation or activation. HEK293 M3R/inducible RGS4, carbachol calcium flux Fluo4; stronger effect = lower value. B-score at 10 µM. hit rate 0.92% among 310,000;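 active means B-score of the integrated calcium signal more than 4 SD below the library mean, with starting fluorescence not abnormally high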;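 further: negative B-score means reduced calcium response which marks RGS4 activation or potentiation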
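Material: Inducible-RGS4 HEK293 cells carrying M3 receptor; also added: carbachol at ECmax as muscarinic agonist stimulus; incubation: compound preincubation 20 min at room temperature before agonist; signal: Fluo4-AM (2 µM) calcium-flux fluorescence, kinetic read; measure: integrated calcium ratio converted to B score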
RGS4 inh: inhibitors of human RGS4 | HEK293 M3R/RGS4 inducible, Fluo-4 calcium flux; stronger effect = higher value; triggered by carbachol at its EC20 | B-score at 10 µM | hit rate 0.45% among 310,000 | AID 463165;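 active means B-score, a plate-corrected calcium signal, over three deviations above library mean, with baseline fluorescence within five deviations of library mean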;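 further: RGS4 expression induced by doxycycline in cells with stable M3 receptor; B-score is computed from the integrated fluorescence ratio over baseline after carbachol; higher B-score means a larger calcium signal and so more RGS4 inhibition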
Target sequence (P49798 whole entry, looked up): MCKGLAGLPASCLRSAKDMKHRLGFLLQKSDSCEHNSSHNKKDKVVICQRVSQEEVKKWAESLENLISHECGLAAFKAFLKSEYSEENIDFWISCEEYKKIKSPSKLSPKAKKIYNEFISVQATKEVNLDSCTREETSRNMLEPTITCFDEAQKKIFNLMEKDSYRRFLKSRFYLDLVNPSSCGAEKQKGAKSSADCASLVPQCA
* marks the source's active call; other numbers are inactive results; i = inactive; . = no result given. Hits are enriched below; roughly 3.5% of the tested compounds scored in any of these assays.

SMILES	MrgX1 allo act	MrgX1 agonist	MrgX1 antag	RGS4 pot	RGS4 inh
COc1cc(N2CCOCC2)ccc1/C=C1\C(=O)NC(=O)N(Cc2ccc3c(c2)OCO3)C1=O	11.8*	i	i	i	i
C=CCN1CC[C@]23c4c5ccc(O)c4O[C@H]2/C(=N/NC(=O)c2ccccc2)CC[C@@]3(O)[C@H]1C5	i	i	i	i	i
O=C(Nc1cccc(Cl)c1)OC1CN2CCC1CC2 (stereo not drawn)	i	i	i	i	i
Cc1cc(N2CCCC2)ccc1C=C(C#N)C#N	i	i	-5.47*	i	i
CCCCCc1nc2c(c(=O)c3ccccc3n2C)c(=O)n1C1CCCCCC1	i	i	i	i	i
Cc1ccccc1-n1c(-c2ccc([N+](=O)[O-])cc2)nc2ccccc2c1=O	i	i	i	-10.1*	i
Clc1ccc(OCC#CCN2CCCCCC2)cc1	i	i	i	-7.02*	i
COc1ccc(C(=O)C2CCCN(Cc3ccc(C)s3)C2)c(OC)c1 (stereo not drawn)	i	i	i	i	i
COC(=O)OCC12CCC(O1)C1(C)C(=O)OCC21 (stereo not drawn)	i	i	i	i	i
CN1CCN(Cc2ccccc2Sc2ccccc2)CC1	i	i	i	-8.16*	i
CC[N+]12CCC(CC1)C(=C(c1ccccc1)c1ccccc1)C2	i	i	i	-10*	i
O=C(O)c1c[nH]c2ccc(S(=O)(=O)N(CCCl)CCCl)cc12	i	i	i	i	i
CC(=O)OC1CCC2(/C=N/O)C(=CCC3C4CCC(=O)C4(C)CCC32)C1 (stereo not drawn)	i	i	i	i	i
CCN(CCO)c1ccc(N=Cc2c(O)n(C)c(=S)[nH]c2=O)cc1	i	43.3*	i	i	i
N#CCCn1cc(C(=O)NCc2ccccc2)c(-c2ccc3c(c2)OCCO3)n1	i	i	i	i	i
CN1CCN(Cc2ccc3ccccc3c2)CC1	i	i	i	i	i
O=c1c2ccccc2[se]n1-c1ccccc1	i	40.3*	i	i	i
CN1C(=O)C(=Cc2ccc(N3CCOCC3)o2)C(=O)N(C)C1=O	i	i	i	i	i
Cc1nc(SCc2c(Cl)cccc2Cl)nc(OC(=O)N(C)C)c1C	i	i	i	i	i
Oc1ccccc1-[n+]1c(-c2ccccc2)cc(-c2ccccc2)cc1-c1ccccc1	12.5*	i	i	-7.4*	i
CCN(CC)c1ccc(CNCCc2ccccc2F)cc1	i	i	i	-6.97*	i
CCOP(=O)(OCC)C(Cc1ccccc1)NC(C)=O (stereo not drawn)	i	i	i	i	i
CCCC(=O)NC(Oc1ccccc1Cl)C(Cl)(Cl)Cl (stereo not drawn)	i	i	i	i	i
CC1CN=C(Nc2ccccc2)S1 (stereo not drawn)	i	i	i	i	i
CC[N+]12CCC(CC1)C(C(O)(c1ccccc1)c1ccccc1)C2 (stereo not drawn)	i	i	i	-7.96*	i
SMILES	MrgX1 allo act	MrgX1 agonist	MrgX1 antag	RGS4 pot	RGS4 inh
CC(Cc1ccccc1Sc1ccccc1)N(C)C (stereo not drawn)	i	i	i	-9.33*	i
Cc1ccc(/C=C2/C(=O)NC(=O)N(Cc3ccc(F)cc3)C2=O)o1	i	i	i	i	11.4*
CCOc1cccc(N2C(=O)/C(=C/c3ccco3)C(=O)NC2=S)c1	i	i	i	i	i
COC(=O)C1=Nc2ccccc2/C1=C\c1c(O)n(-c2cc(OC)ccc2OC)c(=O)[nH]c1=O	i	i	i	i	i
C=CCn1c(O)c(C(C)=NC(C)c2ccccc2)c(=O)[nH]c1=O (stereo not drawn)	i	i	i	i	i
Nc1ccccc1-[n+]1c(-c2ccccc2)cc(-c2ccccc2)cc1-c1ccccc1	i	i	-7.32*	i	i
O=C(COc1ccc2ccc(=O)oc2c1)N1C[C@H]2C[C@@H](C1)c1cccc(=O)n1C2	i	i	i	i	i
Cc1ccccc1-[n+]1c(-c2ccccc2)cc(-c2ccccc2)cc1-c1ccccc1	i	i	-7.33*	-8.86*	i
CCOc1cc2c(cc1OCC)-n1cccc1C(c1ccc(OC)cc1)NC2 (stereo not drawn)	i	i	-8.45*	i	i
Cc1ccc2c(c1)cc1c(=O)n(CC(=O)N3CCC4(CC3)OCCO4)nc(C)n12	i	i	i	i	i
CCN(CC)c1ccc(/C=N/c2sc3c(c2C#N)C2CCN3CC2)c(O)c1	16.7*	i	i	.	.
CC1=Nc2ccccc2/C1=C/c1c(O)n(C)c(=O)[nH]c1=O	8.06*	i	i	i	i
COc1ccc(-n2c(/C=C/c3ccc(O)c(OC)c3)nc3ccccc3c2=O)cc1	i	i	i	i	i
CC(=NCCC(c1ccccc1)c1ccccc1)c1c(O)n(C)c(=O)n(C)c1=O	i	i	i	i	i
Cc1ccc(C(=O)c2cc(Br)ccc2N)cc1	i	i	i	i	i
CCS(=O)(=O)NCc1nnc2n1-c1ccc(Cl)cc1C(c1ccccc1)=NC2	i	i	i	i	i
COc1ccc(CN2C(=O)NC(=O)/C(=C\c3cccc(OC)c3OC)C2=O)cc1	i	i	-5.47*	i	i
[O-]c1ccccc1-[n+]1c(-c2ccccc2)cc(-c2ccccc2)cc1-c1ccccc1	8.34*	i	i	i	i
CCOc1cc2c(cc1OCC)-n1cccc1C(c1cccc(OCC)c1O)NC2 (stereo not drawn)	i	i	i	i	i
Cc1c(C(=O)N2CCC3(CC2)OCCO3)oc2ccc(S(=O)(=O)N3CCCCC3)cc12	i	i	-5.27*	i	i
CN1CCN(CCOC2c3ccccc3CSc3ccc(Cl)cc32)CC1 (stereo not drawn)	i	i	-9.38*	i	i
CCOc1cc2c(cc1OCC)-n1cccc1C(c1ccc(C(C)C)cc1)NC2 (stereo not drawn)	i	i	-5.22*	i	i

Assay outcomes (PubChem)
